# Screens (PubChem BioAssay)
# A selection: hits, their analogues and other compounds. The true share with any hit is near 2%.
# NR2E3 ag-1: activates human photoreceptor nuclear receptor NR2E3; Q9Y5X4; GST-NR2E3/biotin-RetCOR TR-FRET, 1536-well; inhibition of corepressor binding, % at 4.78 µM; 320,000 compounds, 0.12% hits; AID 2300;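 active = percent inhibition above the cutoff of mean plus 3 SD of all tested compounds, set per screening campaign, cut at about 20% in these data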;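 also: 0% = DMSO wells and 100% = biotin wells as full block of FRET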
# Target sequence (Q9Y5X4 whole entry, looked up): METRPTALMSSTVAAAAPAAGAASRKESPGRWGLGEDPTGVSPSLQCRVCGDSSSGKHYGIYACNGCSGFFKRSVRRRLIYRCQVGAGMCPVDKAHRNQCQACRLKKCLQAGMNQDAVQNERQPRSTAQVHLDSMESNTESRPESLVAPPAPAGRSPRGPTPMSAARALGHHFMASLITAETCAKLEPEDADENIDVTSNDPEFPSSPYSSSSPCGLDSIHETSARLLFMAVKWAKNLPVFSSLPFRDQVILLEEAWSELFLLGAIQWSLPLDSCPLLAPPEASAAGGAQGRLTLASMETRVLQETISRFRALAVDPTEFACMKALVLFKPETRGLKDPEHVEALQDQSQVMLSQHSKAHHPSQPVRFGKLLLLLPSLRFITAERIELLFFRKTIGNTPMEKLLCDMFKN
#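 Assay system: NR2E3–RetCOR corepressor complex. Quantity: 1.35 nM GST-NR2E3. Buffer or medium: pH 7.5 Tris-based buffer. Reagent: biotinylated RetCOR corepressor at 7 nM final. Schedule: 5 h at 4 °C. Detection: TR-FRET, emission read at 617 and 671 nm. Replicates: one well per compound, singlicate testing.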
# TROY NFkB inh: inhibitors of TROY-dependent NF-kB signaling | Q293 LMP1-TROYcd NF-kB luciferase reporter, 4 h | 360,000 compounds, 0.98% hits | inhibition, % at 10 µM | AID 1347056;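 active = compounds whose plate-normalised and pattern-corrected inhibition of the luciferase reporter signal at the single screening dose is 50% or more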
# HIF activator: HIF pathway transcriptional activation; U2OS HRE-luciferase reporter, luminescence; normalized: DMSO 0%, desferrioxamine 100%; activation, % at 7.5 µM (by protocol); 300,000 compounds, 0.32% hits;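 active = mean activation of at least 10% of the iron chelator positive control signal, with at least half of replicates also reaching 10%; inconclusive = mean and replicate majority disagree about reaching 10%; inactive = mean and most replicates under 10%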
# NR2E3 ag-2: activates human NR2E3 receptor. inhibition of corepressor binding, % at 3.98 µM. 360,000 compounds, 0.35% hits. CHO-S Gal4-NCOR/VP16-NR2E3 two-hybrid, luciferase. AID 602229. Q9Y5X4;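 active = inhibition above the mean of all tested compounds plus 3 SD, cut at about 70% in these data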;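 also: 0% = DMSO with NR2E3 transfected cells and 100% = cells lacking NR2E3 construct; higher means lower luciferase signal from less NR2E3 corepressor binding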
# EBV LMP1 NFkB: reduces LMP1-driven NF-kappaB luciferase signal; 350,000 compounds, 0.69% hits; inhibition, % at 12.5 µM; LMP1-induced NF-kappaB luciferase reporter cells, luminescence; in the data active = inhibition above about 41%; inconclusive = no clear call, values can overlap the other calls;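 also: 0% = neutral control wells and 100% = reference inhibitor control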
# NR2E3 agonist cf: NR2E3 (human) agonism, confirmation; 360 compounds, 39% hits; cell-free NR2E3 corepressor release, TR-FRET, 5 h; activation (reported as inhibition), % at 3.98 µM; shares compounds with NR2E3 ag-1; AID 2379; in the data active = activation above about 20%
# PPARg-NCOR2 ctr: PPARg-NCOR2 interaction agonism, NR2E3 counter-screen; 360 compounds, 45% hits; TR-FRET PPARg-NCOR2 coregulator interaction, biochemical; inhibition, % at 3.98 µM; shares compounds with NR2E3 ag-1; AID 504787; in the data active = inhibition above about 20%;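 also: 0% = DMSO vehicle and 100% = wells without protein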
# Starred values were filed as active, the others as inactive; ? = inconclusive; . = no result given.
SMILES,NR2E3 ag-1,TROY NFkB inh,HIF activator,NR2E3 ag-2,EBV LMP1 NFkB,others
Cc1cc(N(CCCl)CCCl)ccc1/C=N/NC(=O)c1ccco1,0.3,-35.0,4.5,-43.4,53.1*,
Cc1cccc(N2C(=O)NC(=O)/C(=C\c3cccn3-c3ccc(Cl)cc3)C2=O)c1,3.1,30.5,0.0,-7.5,-1.1,
Fc1ccccc1CN1Cc2ccccc2-n2nncc2C1,.,-10.3,.,-45.2,0.2,
O=c1[nH]c(O)c(/C=C2/C=CC(c3cc(Cl)ccc3Cl)=N2)c(=O)[nH]1,1.2,84.5*,-0.1,-14.0,6.1,
COc1cc2c(cc1/C=C/[N+](=O)[O-])OCO2,.,61.5*,1.0,-22.6,-0.5,
CCCNC(=O)c1c(N)n(Cc2ccc3c(c2)OCO3)c2nc3ccccc3nc12,-3.2,57.5*,0.0,-6.4,-3.6,
COCCCNC(=O)c1c(N)n(Cc2ccco2)c2nc3ccccc3nc12,-2.6,6.2,-0.2,-22.5,.,
COc1ccc(NC2Oc3cc4c(cc3C(c3cc(OC)c(OC)c(OC)c3)C2C)OCO4)cc1 (configuration not stated),.,19.9,.,26.4,-5.4,
CC(=O)OC(C)(C)/C=C/C(=O)[C@](C)(O)C1[C@H](O)C[C@@]2(C)C3CC=C4C(C[C@H](O)C(=O)C4(C)C)[C@]3(C)C(=O)C[C@]12C (some centres not stated),.,48.6,.,66.5,42.7*,
O=C1NC(=S)NC(=O)C1Cc1ccccc1O,.,-3.0,.,41.0,-1.7,
CC[C@H](C)[C@@H]1NC(=O)CNC(=O)c2csc(n2)[C@H](C(C)(C)O)OC(=O)C(C)(C)[C@H](CCCC(C)(Cl)Cl)OC(=O)c2csc1n2,.,45.9,.,35.3,.,
Cc1ccc(C[n+]2c(-c3ccc(C)cc3)cc(-c3ccc(C)cc3)cc2-c2ccc(C)cc2)cc1,1.5,42.0,-0.5,99.3*,?,
CCC(=NCc1cc(OC)cc(OC)c1)c1c(O)[nH]c(=O)[nH]c1=O,-1.6,16.5,66.0*,7.7,2.4,
C[C@]12CC[C@H](O)C[C@H]1CC[C@@H]1[C@@H]2C[C@@H](O)[C@]2(C)[C@@H](C3=CC(=O)OC3)CC[C@]12O,4.1,47.2,.,-17.5,68.3*,
O=C1C(=O)c2ccccc2-c2ccccc21,36.6*,83.1*,-3.6,67.6,86.1*,NR2E3 agonist cf=39.4*;PPARg-NCOR2 ctr=83.5*
Cc1cc(C)cc(N2C(=O)NC(=O)/C(=C/c3cccn3-c3ccc(Cl)cc3)C2=O)c1,2.5,69.2*,-0.1,-6.5,-10.4,
Cc1ccc(-c2cc(-c3ccc(C)cc3)[n+](-c3ccc(C(=O)O)cc3)c(-c3ccc(C)cc3)c2)cc1,3.9,5.0,0.1,-6.4,-2.3,
CC(=O)OC1CC(OC2C(O)CC(OC3C(O)CC(OC4CCC5(C)C(CCC6C5CC(O)C5(C)C(C7=CC(=O)OC7)CCC65O)C4)OC3C)OC2C)OC(C)C1OC1OC(CO)C(O)C(O)C1O (configuration not stated),.,36.2,.,-3.3,83.2*,
CC12CCC(O)CC1CCC1C2CCC2(C)C(C3=CC(=O)OC3)CCC12O (configuration not stated),.,51.3*,.,-26.9,45.1*,
CCOC(=O)CC(NC(=O)C(Cc1ccc(N(CCCl)CCCl)cc1)NC(C)=O)C(=O)OCC (configuration not stated),-2.6,-4.6,0.9,-36.6,55.4*,
C1CN(P2(N3CC3)=NP(N3CC3)(N3CC3)=NP(N3CC3)(N3CC3)=N2)CCO1 (configuration not stated),.,-0.6,.,-4.1,14.4,
CC1=Nc2ccccc2/C1=C/c1c(O)[nH]c(=O)[nH]c1=O,0.2,1.5,-0.3,-21.3,-9.3,
COc1ccc(Cn2c(N)c(C(=O)NCc3ccco3)c3nc4ccccc4nc32)cc1OC,6.6,66.6*,.,-3.2,2.9,
O=C(O)CCCOc1ccc(Cl)cc1Cl,.,-5.7,.,-35.7,59.1*,
COc1ccc(Cc2c(O)[nH]c(=S)[nH]c2=O)cc1,.,6.8,0.4,-4.6,-4.0,
SMILES,NR2E3 ag-1,TROY NFkB inh,HIF activator,NR2E3 ag-2,EBV LMP1 NFkB,others
COCCNC(=O)c1c(NC(=O)c2ccc(Br)o2)n(Cc2ccccc2)c2nc3ccccc3nc12,22.7*,68.1*,1.8,-5.5,2.2,NR2E3 agonist cf=-2.0;PPARg-NCOR2 ctr=4.5
CCCNC(=O)c1c(N)n(Cc2ccco2)c2nc3ccccc3nc12,0.7,.,-0.8,.,.,
CC(=O)NC(Cc1ccc(N(CCCl)CCCl)cc1)C(=O)NC(C(=O)O)C(C)C (configuration not stated),2.5,-8.8,0.0,11.8,1.5,
COCCOC(=O)c1c(N)n(Cc2ccc(OC)cc2)c2nc3ccccc3nc12,0.3,60.6*,-0.5,-26.9,3.3,
O=C(NCCN1CCC2(CC1)C(=O)NCN2c1cccc(F)c1)c1ccc2ccccc2c1,.,31.8,.,30.0,.,
CC(C)CNC(=O)c1c(N)n(Cc2ccc3c(c2)OCO3)c2nc3ccccc3nc12,7.5,63.2*,-0.1,-34.4,-0.7,
C[C@]12CC[C@H](O)C[C@H]1CC[C@@H]1[C@@H]2CC[C@]2(C)[C@@H](C3=CC(=O)OC3)CC[C@]12O,0.6,48.6,.,-4.3,77.9*,
O=C(COc1ccc(Cl)cc1Cl)N1CCN(C/C=C/c2ccccc2)CC1,-3.1,37.3,0.0,12.1,9.1,
CC12CCC(O)CC1CCC1C2CCC2(C)C(C3=CC(=O)OC3)C(O)CC12O (configuration not stated),.,37.2,.,-9.2,-2.9,
O=C1C(=O)c2cccc3cccc1c23,0.1,21.8,-8.9,2.4,5.6,
CC(C)(OOC1(c2ccccc2)NC(=O)c2ccccc21)c1ccccc1 (configuration not stated),.,15.8,.,9.3,.,
C[C@@H]1CN([C@@H](C)CO)C(=O)CCCn2nncc2CO[C@H]1CN(C)C(=O)Oc1cccc2ccccc12,.,11.7,.,-0.9,4.2,
CC(C)CCNC(=O)c1c(N)n(Cc2ccc3c(c2)OCO3)c2nc3ccccc3nc12,3.6,59.7*,0.1,-7.5,-16.2,
CNC(=O)Oc1ccc(-c2cn3cc(C)ccc3n2)cc1,-2.7,33.4,-2.2,-91.0,64.2*,
CC12CCC3C(CCC4CC(=O)C(C(O)C(F)(F)F)CC43C)C1CCC2O (configuration not stated),.,-0.4,.,7.3,-10.7,
CCCC[C@@H](C)C[C@@H](C)C(=O)N(C)[C@@H](CC(C)C)C(=O)N[C@H](C(=O)N(C)[C@H](C(=O)N1C[C@@H](O)C[C@H]1C(=O)N1C(=O)C=C[C@@H]1C)C(C)C)C(C)OC(C)=O (some centres not stated),.,-22.3,.,81.8*,3.9,
CCOP(=O)(C#CC(C)(C)C)C1(O)CCCCC1 (configuration not stated),-1.7,1.5,97.9*,-6.5,-0.7,
